27 compounds from ChEMBL document CHEMBL4342521 (J Med Chem, 2020) can be followed below.

Molecules are shown by their SMILES. Active and inactive are the calls of the source. No cut-off for these calls is given here.

Data set [1] has as its system MV4-11. Put plainly: Induction of apoptosis in human MV4-11 cells harboring wild type p53/FLT3-ITD mutant assessed as cleavage of pro-caspase 3 at 1000 to 5000 nM after 24 hrs by Western blot analysis. The class given is functional, cell-based. The method in brief:
(§1)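 Cells (1,500,000 per well) grown 12 h, then drug-treated as specified. Lysed in RIPA buffer, sonicated, centrifuged, protein normalized by BCA. Run on 4–12% Bis-Tris gels in MES, transferred, probed overnight at 4 °C with primary antibodies at 1/1000. Actin served as reference for LC3-II quantitation.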
(Immunoblotting shows a protein as a band on a membrane.)

For data set [2], the target named is Histone deacetylase 1 (Homo sapiens, UniProt Q13547). Nature of the data set: Inhibition of recombinant HDAC1 (unknown origin) using Boc-Lys(acetyl)-AMC as substrate preincubated for 1 hr followed by substrate addition and measured after 2 hrs by fluorescence based micro plate reader analysis.
Sequence of Histone deacetylase 1 (Q13547 whole entry): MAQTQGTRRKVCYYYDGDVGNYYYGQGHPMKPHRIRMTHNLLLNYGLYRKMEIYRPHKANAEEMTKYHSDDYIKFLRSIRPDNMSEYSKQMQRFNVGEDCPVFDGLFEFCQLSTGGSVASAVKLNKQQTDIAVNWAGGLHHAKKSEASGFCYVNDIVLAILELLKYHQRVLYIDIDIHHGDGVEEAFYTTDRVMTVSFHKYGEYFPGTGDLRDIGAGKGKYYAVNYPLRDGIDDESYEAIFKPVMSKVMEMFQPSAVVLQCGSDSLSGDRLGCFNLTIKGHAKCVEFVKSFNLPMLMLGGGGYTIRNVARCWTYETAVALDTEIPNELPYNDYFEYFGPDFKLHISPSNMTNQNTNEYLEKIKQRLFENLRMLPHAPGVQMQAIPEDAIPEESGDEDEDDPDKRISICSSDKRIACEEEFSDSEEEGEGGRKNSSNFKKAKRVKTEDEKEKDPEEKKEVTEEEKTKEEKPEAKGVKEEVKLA
The target in data set [3] is Histone deacetylase 2 (Homo sapiens, UniProt Q92769).
Sequence of Histone deacetylase 2 (Q92769 whole entry): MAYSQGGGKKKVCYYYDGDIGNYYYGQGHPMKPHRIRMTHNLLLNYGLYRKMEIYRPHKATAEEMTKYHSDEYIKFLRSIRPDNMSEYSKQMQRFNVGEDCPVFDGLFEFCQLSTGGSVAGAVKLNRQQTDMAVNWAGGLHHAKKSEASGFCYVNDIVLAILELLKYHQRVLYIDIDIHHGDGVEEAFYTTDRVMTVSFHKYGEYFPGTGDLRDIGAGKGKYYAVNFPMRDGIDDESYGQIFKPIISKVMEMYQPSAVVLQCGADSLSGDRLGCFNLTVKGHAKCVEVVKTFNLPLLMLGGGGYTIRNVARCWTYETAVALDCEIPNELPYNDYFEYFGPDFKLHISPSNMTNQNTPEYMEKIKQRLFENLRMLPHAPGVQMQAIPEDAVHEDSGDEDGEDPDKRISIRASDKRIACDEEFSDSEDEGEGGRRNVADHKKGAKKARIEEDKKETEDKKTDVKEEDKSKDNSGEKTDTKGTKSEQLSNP
Data set [4] deals with Histone deacetylase 3/Nuclear receptor corepressor 2 (HDAC3/NCoR2) (Homo sapiens, UniProt O15379). Nature of the data set: biochemical. Also noted: species or system Sf9.
Sequence of Histone deacetylase 3/Nuclear receptor corepressor 2 (HDAC3/NCoR2) (O15379 whole entry): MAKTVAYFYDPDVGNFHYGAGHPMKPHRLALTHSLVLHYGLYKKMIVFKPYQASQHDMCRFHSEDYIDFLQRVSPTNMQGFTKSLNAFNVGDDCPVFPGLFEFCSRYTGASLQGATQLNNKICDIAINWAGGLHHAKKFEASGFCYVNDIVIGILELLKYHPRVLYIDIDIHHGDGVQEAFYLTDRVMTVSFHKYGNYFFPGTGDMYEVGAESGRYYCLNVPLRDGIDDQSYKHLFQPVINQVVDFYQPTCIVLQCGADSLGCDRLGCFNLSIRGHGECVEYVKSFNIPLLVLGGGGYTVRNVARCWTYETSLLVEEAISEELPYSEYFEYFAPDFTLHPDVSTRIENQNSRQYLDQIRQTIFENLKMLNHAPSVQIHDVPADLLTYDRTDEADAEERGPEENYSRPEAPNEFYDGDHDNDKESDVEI
Sequence of Histone deacetylase 3/Nuclear receptor corepressor 2 (HDAC3/NCoR2) (Q9Y618 whole entry, further chain): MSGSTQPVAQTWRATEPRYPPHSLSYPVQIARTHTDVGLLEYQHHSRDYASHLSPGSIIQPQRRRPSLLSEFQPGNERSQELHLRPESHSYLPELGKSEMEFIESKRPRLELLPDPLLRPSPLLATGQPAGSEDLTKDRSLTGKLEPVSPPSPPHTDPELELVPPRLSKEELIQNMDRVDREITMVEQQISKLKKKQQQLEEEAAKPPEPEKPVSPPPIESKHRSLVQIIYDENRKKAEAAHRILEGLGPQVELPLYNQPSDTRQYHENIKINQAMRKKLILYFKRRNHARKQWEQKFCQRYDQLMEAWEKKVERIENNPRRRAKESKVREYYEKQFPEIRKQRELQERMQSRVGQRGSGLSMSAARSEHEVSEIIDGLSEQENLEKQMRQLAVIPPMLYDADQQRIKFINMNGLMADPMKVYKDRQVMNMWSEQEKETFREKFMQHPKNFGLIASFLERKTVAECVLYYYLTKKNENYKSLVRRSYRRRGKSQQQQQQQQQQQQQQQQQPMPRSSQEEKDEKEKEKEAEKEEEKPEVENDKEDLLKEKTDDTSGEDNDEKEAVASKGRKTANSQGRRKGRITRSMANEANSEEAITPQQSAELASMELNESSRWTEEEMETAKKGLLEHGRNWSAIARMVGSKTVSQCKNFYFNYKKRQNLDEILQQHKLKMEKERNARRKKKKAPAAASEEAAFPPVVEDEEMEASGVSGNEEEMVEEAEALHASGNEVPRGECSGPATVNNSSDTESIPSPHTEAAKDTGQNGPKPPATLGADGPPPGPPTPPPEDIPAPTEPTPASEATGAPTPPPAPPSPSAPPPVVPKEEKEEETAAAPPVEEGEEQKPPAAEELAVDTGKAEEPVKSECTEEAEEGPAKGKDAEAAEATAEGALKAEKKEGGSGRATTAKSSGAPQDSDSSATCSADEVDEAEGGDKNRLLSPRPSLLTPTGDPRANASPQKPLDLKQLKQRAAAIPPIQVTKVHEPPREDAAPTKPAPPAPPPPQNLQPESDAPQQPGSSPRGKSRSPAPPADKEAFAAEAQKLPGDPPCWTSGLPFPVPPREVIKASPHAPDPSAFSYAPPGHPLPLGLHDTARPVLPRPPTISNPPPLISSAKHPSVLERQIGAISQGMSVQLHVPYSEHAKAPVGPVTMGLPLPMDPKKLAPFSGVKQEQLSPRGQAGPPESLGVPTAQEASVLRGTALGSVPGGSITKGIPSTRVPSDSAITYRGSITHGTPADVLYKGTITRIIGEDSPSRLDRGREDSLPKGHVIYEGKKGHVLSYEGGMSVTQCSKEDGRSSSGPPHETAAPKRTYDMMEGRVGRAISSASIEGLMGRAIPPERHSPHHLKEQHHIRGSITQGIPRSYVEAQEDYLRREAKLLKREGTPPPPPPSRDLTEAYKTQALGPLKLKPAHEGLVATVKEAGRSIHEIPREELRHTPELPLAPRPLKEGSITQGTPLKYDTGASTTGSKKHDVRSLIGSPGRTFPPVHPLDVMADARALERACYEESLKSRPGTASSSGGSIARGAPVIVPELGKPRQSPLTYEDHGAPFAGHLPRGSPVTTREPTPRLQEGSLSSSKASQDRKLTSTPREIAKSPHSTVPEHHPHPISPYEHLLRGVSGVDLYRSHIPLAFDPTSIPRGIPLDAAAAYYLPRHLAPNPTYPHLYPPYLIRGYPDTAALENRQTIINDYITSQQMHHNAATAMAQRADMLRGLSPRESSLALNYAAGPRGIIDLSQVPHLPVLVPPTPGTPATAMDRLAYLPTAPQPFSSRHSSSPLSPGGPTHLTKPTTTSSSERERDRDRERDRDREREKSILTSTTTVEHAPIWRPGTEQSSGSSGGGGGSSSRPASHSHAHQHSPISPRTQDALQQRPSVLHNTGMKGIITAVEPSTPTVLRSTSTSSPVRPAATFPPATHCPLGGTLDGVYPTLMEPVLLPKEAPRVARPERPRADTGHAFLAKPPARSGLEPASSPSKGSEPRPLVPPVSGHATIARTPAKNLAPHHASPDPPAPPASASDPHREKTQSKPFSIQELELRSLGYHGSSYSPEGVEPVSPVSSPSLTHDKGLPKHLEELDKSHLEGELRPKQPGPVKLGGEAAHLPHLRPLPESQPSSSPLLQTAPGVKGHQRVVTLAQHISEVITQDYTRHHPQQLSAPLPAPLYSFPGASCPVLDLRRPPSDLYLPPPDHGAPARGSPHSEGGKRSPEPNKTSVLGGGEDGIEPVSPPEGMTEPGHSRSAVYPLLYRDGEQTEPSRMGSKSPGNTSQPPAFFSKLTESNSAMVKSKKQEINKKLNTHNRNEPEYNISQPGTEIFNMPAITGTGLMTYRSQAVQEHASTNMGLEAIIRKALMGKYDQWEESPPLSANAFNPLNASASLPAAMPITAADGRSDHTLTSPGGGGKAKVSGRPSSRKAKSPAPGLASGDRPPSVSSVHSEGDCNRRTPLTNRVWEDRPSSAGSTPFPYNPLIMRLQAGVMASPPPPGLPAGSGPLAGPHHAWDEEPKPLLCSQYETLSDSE
The target in data set [5] is T1, Protein deacetylase HDAC6 (Homo sapiens, UniProt Q9UBN7).
T1 sequence (Q9UBN7 whole entry): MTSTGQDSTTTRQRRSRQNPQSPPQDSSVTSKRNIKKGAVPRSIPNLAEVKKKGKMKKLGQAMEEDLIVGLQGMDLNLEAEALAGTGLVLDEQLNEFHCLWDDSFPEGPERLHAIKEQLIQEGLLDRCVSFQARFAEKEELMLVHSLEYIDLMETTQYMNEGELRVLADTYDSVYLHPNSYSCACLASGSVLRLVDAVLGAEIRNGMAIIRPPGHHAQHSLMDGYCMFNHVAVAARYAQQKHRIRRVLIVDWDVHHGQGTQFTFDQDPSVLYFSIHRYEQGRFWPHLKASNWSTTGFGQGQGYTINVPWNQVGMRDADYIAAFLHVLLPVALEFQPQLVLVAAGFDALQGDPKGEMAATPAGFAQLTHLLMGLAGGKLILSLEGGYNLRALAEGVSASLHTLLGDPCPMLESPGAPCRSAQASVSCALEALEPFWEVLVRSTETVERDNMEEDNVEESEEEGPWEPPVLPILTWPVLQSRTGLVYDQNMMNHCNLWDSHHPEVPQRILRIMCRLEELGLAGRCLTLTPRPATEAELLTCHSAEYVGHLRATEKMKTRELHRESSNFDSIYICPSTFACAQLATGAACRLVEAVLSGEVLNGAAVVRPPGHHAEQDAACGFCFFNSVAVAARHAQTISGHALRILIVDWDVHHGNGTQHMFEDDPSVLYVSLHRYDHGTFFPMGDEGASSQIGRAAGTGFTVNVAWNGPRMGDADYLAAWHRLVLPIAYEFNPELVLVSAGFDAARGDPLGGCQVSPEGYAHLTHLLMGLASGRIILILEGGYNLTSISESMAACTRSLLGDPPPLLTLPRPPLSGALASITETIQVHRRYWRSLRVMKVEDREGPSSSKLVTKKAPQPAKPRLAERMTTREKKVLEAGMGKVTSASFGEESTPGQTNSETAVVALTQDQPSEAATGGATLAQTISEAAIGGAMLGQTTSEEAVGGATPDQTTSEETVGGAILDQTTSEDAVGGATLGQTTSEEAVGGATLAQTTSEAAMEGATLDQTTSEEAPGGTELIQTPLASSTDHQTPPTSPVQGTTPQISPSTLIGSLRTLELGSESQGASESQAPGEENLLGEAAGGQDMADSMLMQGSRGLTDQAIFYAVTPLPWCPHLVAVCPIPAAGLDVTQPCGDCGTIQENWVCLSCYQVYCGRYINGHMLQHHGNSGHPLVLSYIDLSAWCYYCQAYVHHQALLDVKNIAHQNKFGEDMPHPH
Nature of the data set: Inhibition of recombinant HDAC6 (unknown origin) using Boc-Lys(acetyl)-AMC as substrate preincubated for 1 hr followed by substrate addition and measured after 2 hrs by fluorescence based micro plate reader analysis.

In data set [6] the test system is MV4-11. Put plainly: Induction of apoptosis in human MV4-11 cells harboring wild type p53/FLT3-ITD mutant assessed as cleavage of pro-caspase 3 at 5000 nM after 24 hrs by Western blot analysis. The class given is functional, cell-based. A digest of the protocol:
as §1

Data set [7] has as its system RS4-11. Nature of the data set: Induction of apoptosis in human RS4:11 cells harboring wild type p53/FLT3 assessed as cleavage of pro-caspase 3 at 5000 nM after 24 hrs by Western blot analysis. The format is functional, cell-based. A digest of the protocol: as §1
In data set [8] the test system is MV4-11. Nature of the data set: Antiproliferative activity against human MV4-11 cells at 50 uM after 48 hrs by CellTiter-Blue dye based spectrophotometric analysis. The class given is functional, cell-based. (Resazurin is reduced to fluorescent resorufin, in cell work by metabolically active cells.)
In data set [9] the test system is MV4-11. Put plainly: Inhibition of autophagy in human MV4-11 cells assessed as LC3-II degradation at 5 uM after 24 hrs by Western blot analysis. The format is functional, cell-based. A digest of the protocol: as §1
Data set [10] in a line: Mutagenecity in Salmonella typhimurium TA100 at 10 uM in presence of S9 liver homogenate after 2 to 3 days by mini-Ames test. The class given is toxicity. Conditions: salmonella enterica subsp. enterica serovar typhimurium, s9, 10 µM. The method in brief: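 Compound was tested at a final 10 μM undiluted plus four serial dilutions, with S9 mix and glucose/biotin/trace-histidine exposure solution, for 100 min at 37 °C. Reversion medium was added and cultures dispensed to 96 wells for 2–3 days at 37 °C. Yellow or partial-yellow wells were scored positive; 2-aminoanthracene was the positive control.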
On the technique in general: The Ames test uses bacterial strains that need an amino acid and regain growth without it when mutated back.

For data set [11], the system named is MV4-11. Nature of the data set: Induction of apoptosis in human MV4-11 cells harboring wild type p53/FLT3-ITD mutant assessed as cleavage of pro-caspase 3 at 50 to 200 nM after 24 hrs by Western blot analysis. The class given is functional, cell-based. The method in brief:
as §1

Data set [12] has as its system MV4-11. Put plainly: Down regulation of FTL3 in human MV4-11 cells harboring wild type p53/FLT3-ITD mutant at 50 to 200 nM after 24 hrs by Western blot analysis. The class given is functional, cell-based. The method in brief: as §1
For data set [13], the system named is MV4-11. Put plainly: Down regulation of STAT5 in human MV4-11 cells harboring wild type p53/FLT3-ITD mutant at 50 to 200 nM after 24 hrs by Western blot analysis. The class given is functional, cell-based. A digest of the protocol:
as §1

For data set [14], the system named is MV4-11. Put plainly: cells. As to conditions: Homo sapiens, MV4-11, 48 h.

`Nc1ccccc1NC(=O)c1ccc(CNC(=O)OCc2cccnc2)cc1`: the result in [1] was Active.

In general, IC50 refers to the concentration that gives 50% inhibition. As for `CCCNNC(=O)c1ccc(NC(=O)c2ccccc2)cc1`, the IC50 in data set [2] is 0.093 µM; in [3], 0.474 µM; in [4] it was 0.0487 µM; in data set [5] it was more than 50 µM.

Take `CCCNNC(=O)c1ccc(CN(CCc2c(C)[nH]c3ccccc23)C(=O)OC(C)(C)C)cc1`: the half-inhibitory concentration (IC50) in [2] was 0.0288 µM; in [3] it was 0.279 µM; in [4], 0.0126 µM; in data set [5], more than 50 µM.

As to `CCCNNC(=O)c1cccc(CN(CCc2c(C)[nH]c3ccccc23)C(=O)OC(C)(C)C)c1`, the IC50 in [2] is 2.52 µM; in data set [3], more than 5 µM; in data set [4], more than 5 µM; in data set [5], more than 50 µM.

Turning to `CCCNNC(=O)/C=C/c1ccc(CN(CCc2c(C)[nH]c3ccccc23)C(=O)OC(C)(C)C)cc1`, the half-inhibitory concentration (IC50) in data set [2] is 0.181 µM; in data set [3], 1.3 µM; in data set [4], 0.0168 µM; in data set [5], more than 50 µM.

For the compound `O=C(CCCCCCC(=O)Nc1ccccc1)NO`, the result in data set [6] and in data set [7] was Active.

As for `Cc1[nH]c2ccccc2c1CCNCc1ccc(/C=C/C(=O)NN2CCCCC2)cc1`, the concentration for half-maximal inhibition (IC50) in [2] is more than 10 µM; in data set [3], more than 10 µM; in data set [4] it was more than 10 µM; in data set [5], more than 50 µM. Further, in data set [8], the outcome was inactive.

Regarding `CCCCN(CCC)NC(=O)/C=C/c1ccc(CNCCc2c(C)[nH]c3ccccc23)cc1`, the IC50 in data set [2] was 0.21 µM; in [3], 3.22 µM; in [4], 0.229 µM; in data set [5], more than 50 µM.

Consider `CCN(CC)CCCC(C)Nc1ccnc2cc(Cl)ccc12` (stereo unspecified), for which, in data set [9], the inhibition entry was “Active”.

As for `CCCCCN(CCC)NC(=O)/C=C/c1ccc(CNCCc2c(C)[nH]c3ccccc23)cc1`, the half-inhibitory concentration (IC50) in [2] is 0.382 µM; in [3] it was 7.32 µM; in data set [4], 0.321 µM; in data set [5], more than 50 µM.

As to `COC(=O)CCNNC(=O)/C=C/c1ccc(CNCCc2c(C)[nH]c3ccccc23)cc1`, the IC50 is 1.09 µM in data set [2], 4.21 µM in data set [3], 0.31 µM in [4] and more than 50 µM in data set [5].

Take `CCCN(CC)NC(=O)/C=C/c1ccc(CNCCc2c(C)[nH]c3ccccc23)cc1`: the IC50 in data set [2] was 2.92 µM; in data set [3] it was 8.07 µM; in data set [4], 0.55 µM; in [5] it was more than 50 µM.

In the case of `CCCNNC(=O)c1ccc(NCc2ccccc2)cc1`, the 50% inhibitory concentration (IC50) is 0.0158 µM in data set [2], 0.0675 µM in [3], 0.00612 µM in [4] and more than 50 µM in data set [5].

Take `Cc1[nH]c2ccccc2c1CCNCc1ccc(/C=C/C(=O)NN2CCCC2)cc1`: the 50% inhibitory concentration (IC50) in [2] was 8.6 µM; in data set [3], more than 10 µM; in [4], 3.09 µM; in data set [5] it was more than 50 µM. Besides, the result in data set [8] was inactive.

For `CCCNNC(=O)c1ccc(CNCCc2c(C)[nH]c3ccccc23)cc1`, the 50% inhibitory concentration (IC50) in [2] is 0.0294 µM; in [3], 0.107 µM; in data set [4], 0.0199 µM; in data set [5], more than 50 µM.

In the case of `CCCNNC(=O)c1cccc(CNCCc2c(C)[nH]c3ccccc23)c1`, the IC50 is 1.67 µM in [2], 4.94 µM in [3], 0.674 µM in data set [4] and more than 50 µM in data set [5].

Regarding `Cc1[nH]c2ccccc2c1CCNCc1ccc(/C=C/C(=O)NNCCC#N)cc1`, the IC50 in [2] is 0.0581 µM; in [3], 0.172 µM; in data set [4] it was 0.0348 µM; in [5], more than 50 µM.

In the case of `Nc1ccc2cc3ccccc3cc2c1` [2-AMINOANTHRACENE], the Activity result in [10] is “Toxic”.

With `CCCNNC(=O)c1ccc(CNC(=O)/C=C/c2ccccc2)cc1`, the result in data set [11], in [12] and in [13] was Active.

Broadly, the EC50 is the midpoint of the concentration-response curve. `CCCNNC(=O)c1ccc(CNCc2ccccc2)cc1`: the half-inhibitory concentration (IC50) was 0.088 µM in data set [2], 0.441 µM in [3], 0.0967 µM in data set [4] and more than 50 µM in [5]. A half-maximal response in data set [14] (EC50) required 0.173 µM.

On to `CCCN(CCC)NC(=O)/C=C/c1ccc(CNCCc2c(C)[nH]c3ccccc23)cc1`, for which the IC50 in data set [2] is 0.413 µM; in data set [3], 1.37 µM; in data set [4], 0.0252 µM; in [5], more than 50 µM.

Consider `Cc1[nH]c2ccccc2c1CCNCc1ccc(/C=C/C(=O)NNCCN)cc1`, for which the concentration for half-maximal inhibition (IC50) was 9.84 µM in [2], more than 10 µM in [3], 5.24 µM in [4] and more than 50 µM in [5].

As to `Cc1[nH]c2ccccc2c1CCNCc1ccc(/C=C/C(=O)NN(C)C)cc1`, the IC50 in data set [2] is 11 µM; in data set [3], 12.9 µM; in data set [4] it was 0.996 µM; in data set [5] it was more than 50 µM. The result in [8] was inactive.

On to `CCCNNC(=O)c1ccc(CN(Cc2ccccc2)C(=O)OC(C)(C)C)cc1`, for which the IC50 in [2] is 0.217 µM; in data set [3], 0.579 µM; in data set [4], 0.0781 µM; in data set [5], more than 50 µM.

Regarding `CCCNNC(=O)c1ccc(OCc2ccccc2)cc1`, the 50% inhibitory concentration (IC50) in data set [2] was 0.0563 µM; in data set [3], 0.175 µM; in data set [4], 0.0248 µM; in data set [5], more than 50 µM.

Turning to `CCCCCCN(CCC)NC(=O)/C=C/c1ccc(CNCCc2c(C)[nH]c3ccccc23)cc1`, the concentration for half-maximal inhibition (IC50) in data set [2] was 2.88 µM; in data set [3], 9.83 µM; in [4], 0.143 µM; in data set [5] it was more than 50 µM.

Consider `Cc1[nH]c2ccccc2c1CCNCc1ccc(/C=C/C(=O)NN(CCCO)CCCO)cc1`, for which the IC50 in [2] is more than 10 µM; in data set [3], more than 10 µM; in [4], more than 10 µM; in data set [5] it was more than 50 µM. Besides, the outcome in [8] was inactive.
